From ChEMBL document CHEMBL4325922, “Restoring Let-7 microRNA Biogenesis Using a Small-Molecule Inhibitor of the Protein-RNA Interaction” (ACS Med Chem Lett, 2018)
Activity calls are given as the source filed them.

Tests used:
[1] = molecular target: T1, Protein lin-28 homolog A (Homo sapiens) (UniProt Q9H9Z2); assay: Binding affinity to recombinant human N-terminal His6-tagged Lin28a cold shock domain expressed in Escherichia coli Rosetta2 (DE3) pLysS at 0.625 to 10 uM by surface plasmon resonance analysis
T1 sequence (whole entry): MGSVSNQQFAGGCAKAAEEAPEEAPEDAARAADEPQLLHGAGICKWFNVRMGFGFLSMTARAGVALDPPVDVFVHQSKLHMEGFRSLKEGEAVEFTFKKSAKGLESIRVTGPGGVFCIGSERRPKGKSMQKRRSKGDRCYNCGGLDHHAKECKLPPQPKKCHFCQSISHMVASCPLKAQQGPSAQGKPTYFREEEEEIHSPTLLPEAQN

[2] = molecular target: T1, Protein lin-28 homolog A (Homo sapiens); assay: Inhibition of Lin28a in human PA1 cells assessed as reduction in HMGA2 expression at 10 uM after 24 hrs by Western blot analysis; format: cell-based
Method in brief: (§1)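 Endogenous let-7 target proteins (HMGA2, IMP1, Ras, Lin28a) detected by Western blot in JAR or PA-1 cells after 24 h compound treatment.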

[3] = molecular target: T2, Protein lin-28 homolog A/B (Homo sapiens) (UniProt Q6ZN17+Q9H9Z2); assay: Inhibition of Lin28a/Lin28b in human paclitaxel-resistant JAR cells assessed as reduction in MDR1 expression at 10 uM measured after 24 hrs by Western blot analysis
[4] = molecular target: T3, Protein lin-28 homolog A (Homo sapiens, UniProt Q9H9Z2); assay: Inhibition of Cy5-preE-let-7g binding to recombinant human N-terminal His6-tagged Lin28a expressed in Escherichia coli Rosetta2 (DE3) pLysS measured after 30 to 60 mins by electrophoretic mobility shift assay
T3 sequence (Q9H9Z2 whole entry): T1 sequence (whole entry)

[5] = molecular target: T1, Protein lin-28 homolog A (Homo sapiens); assay: Inhibition of Lin28a in human PA1 cells assessed as increase in mature let-7i level at 10 uM after 20 hrs by TRIzol dye based qRT-PCR analysis; format: cell-based
Method in brief: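 PA-1 ovarian teratocarcinoma cells (express Lin28a) treated for 20 h; let-7 quantified relative to U6 snRNA; 4 biological replicates, standard deviation, paired two-tailed t test.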

[6] = molecular target: T2, Protein lin-28 homolog A/B (Homo sapiens); assay: Inhibition of Lin28a/Lin28b in human paclitaxel-resistant JAR cells assessed as potentiation of paclitaxel induced cytotoxicity at 10 uM pretreated for 30 hrs followed by paclitaxel addition and measured after 72 hrs by WTS assay
Method in brief: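 Paclitaxel-resistant JAR persister cells, enriched by cytotoxic paclitaxel exposure and regrowth without drug. Cells pretreated 30 h with compound, then given paclitaxel for 72 h without compound; WST viability used to derive the paclitaxel IC50.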

[7] = tested on: JAR; assay: Effect on miR-98 level in human JAR cells at 5 to 10 uM after 20 hrs by TRIzol dye based qRT-PCR analysis; format: functional, cell-based
Method in brief: (§2)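 JAR cells (express Lin28a and Lin28b) exposed to compound for 20 h; miRNA levels quantified with U6 snRNA as endogenous control; three or more biological replicates, standard deviation, paired two-tailed t test.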

[8] = molecular target: T3, Protein lin-28 homolog A; assay: Binding affinity to recombinant human N-terminal His6-tagged Lin28a expressed in Escherichia coli Rosetta2 (DE3) pLysS by surface plasmon resonance analysis
Method in brief: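 Surface plasmon resonance detecting direct binding of analyte to immobilized Lin28a, run at concentrations from 0.31 to 10 μM; binding read as a dose–response curve and Rmax calculated.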

[9] = tested on: PA-1; assay: Increase in mature let-7d level in Lin28a CRISPR-Cas9 knockout human PA1 cells at 10 uM after 20 hrs by qRT-PCR analysis; format: functional, cell-based
Method in brief: (§3)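 PA-1 cells with Lin28a fully knocked out by CRISPR/Cas9 editing (clonal lines) treated for 20 h; let-7 levels normalized to U6 snRNA; 2 technical replicates.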

[10] = molecular target: T2, Protein lin-28 homolog A/B (Homo sapiens); assay: Inhibition of Lin28a/Lin28b in human paclitaxel-resistant JAR cells assessed as reduction in IMP1 expression at 10 uM measured after 24 hrs by Western blot analysis
[11] = molecular target: T2, Protein lin-28 homolog A/B (Homo sapiens); assay: Inhibition of Lin28a/Lin28b in human JAR cells assessed as reduction in IMP1 expression at 5 to 10 uM after 24 hrs by Western blot analysis; format: cell-based; method in brief: as §1
[12] = molecular target: Heterogeneous nuclear ribonucleoprotein A1 (Homo sapiens) (UniProt P09651); assay: Inhibition of biotinylated-preE-let-7g binding to hnRNPA1 in human JAR cells by pull down assay; format: cell-based
Method in brief: (§4)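 5′-Biotinylated preE-let-7g is immobilized on streptavidin beads and incubated with proteome from JAR human choriocarcinoma cells, which express Lin28a and Lin28b. Test compound is present during binding, and target engagement is judged by the proteins pulled down.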

[13] = Cytotoxicity against mouse C8-D1A cells at 10 uM after 24 hrs by WST assay; format: cell-based
[14] = tested on: JAR; assay: Increase in mature let-7i level in Lin28a/b knockdown human JAR cells at 10 uM after 20 hrs by qRT-PCR analysis; format: functional, cell-based
Method in brief: (§5)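 Lin28 knocked-down JAR cells treated for 20 h; let-7 levels measured against U6 snRNA endogenous control; 2 biological replicates.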

[15] = molecular target: Endoribonuclease Dicer (Homo sapiens) (UniProt Q9UPY3); assay: Inhibition of recombinant FLAG-tagged human dicer expressed in HEK293 cells assessed as reduction in pre-let-7g microRNA maturation at 5 to 10 uM after 40 mins by SYBR green2 dye based fluorescence assay; format: cell-based
[16] = molecular target: T1, Protein lin-28 homolog A (Homo sapiens); assay: Inhibition of biotinylated-preE-let-7g binding to Lin28a in human JAR cells by pull down assay; format: cell-based; method in brief: as §4
[17] = molecular target: T1, Protein lin-28 homolog A (Homo sapiens); assay: Inhibition of Cy5-preE-let-7a-1 binding to recombinant human N-terminal His6-tagged Lin28a expressed in Escherichia coli Rosetta2 (DE3) pLysS measured after 30 to 60 mins by electrophoretic mobility shift assay
[18] = tested on: JAR; assay: Increase in mature let-7d level in Lin28a/b knockdown human JAR cells at 10 uM after 20 hrs by qRT-PCR analysis; format: functional, cell-based; method in brief: as §5
[19] = tested on: PA-1; assay: Increase in mature let-7g level in Lin28a CRISPR-Cas9 knockout human PA1 cells at 10 uM after 20 hrs by qRT-PCR analysis; format: functional, cell-based; method in brief: as §3
[20] = molecular target: T1, Protein lin-28 homolog A (Homo sapiens); assay: Inhibition of Lin28a in human PA1 cells assessed as reduction in Ras expression at 10 uM after 24 hrs by Western blot analysis; format: cell-based; method in brief: as §1
[21] = molecular target: T2, Protein lin-28 homolog A/B (Homo sapiens); assay: Inhibition of Lin28a/Lin28b in human MCF7 cells assessed as reduction in Ras expression at 10 uM after 24 hrs by Western blot analysis; format: cell-based
[22] = tested on: JAR; assay: Inhibition of sphere formation in human JAR cells at 10 uM after 24 hrs by bright-field microscopic analysis; format: functional, cell-based
Method in brief: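 JAR cells are pretreated with compound for 24 h, then dissociated to single cells. Equal numbers of viable cells are grown for 12 days in sphere-forming media. The degree of sphere formation is assessed under a microscope.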

[23] = tested on: C2C12; assay: Cytotoxicity against mouse C2C12 cells at 10 uM after 24 hrs by WST assay; format: cell-based; conditions: c2c12, 24 h
[24] = molecular target: T2, Protein lin-28 homolog A/B (Homo sapiens); assay: Inhibition of Lin28a/Lin28b in human JAR cells assessed as increase in mature let-7g level after 20 hrs by TRIzol dye based qRT-PCR analysis; format: cell-based; method in brief: as §2
[25] = molecular target: T2, Protein lin-28 homolog A/B (Homo sapiens); assay: Inhibition of Lin28a/Lin28b in human JAR cells assessed as increase in mature let-7f level after 20 hrs by TRIzol dye based qRT-PCR analysis; format: cell-based; method in brief: as §2

T2 sequence (Q6ZN17 whole entry, looked up, one chain of several): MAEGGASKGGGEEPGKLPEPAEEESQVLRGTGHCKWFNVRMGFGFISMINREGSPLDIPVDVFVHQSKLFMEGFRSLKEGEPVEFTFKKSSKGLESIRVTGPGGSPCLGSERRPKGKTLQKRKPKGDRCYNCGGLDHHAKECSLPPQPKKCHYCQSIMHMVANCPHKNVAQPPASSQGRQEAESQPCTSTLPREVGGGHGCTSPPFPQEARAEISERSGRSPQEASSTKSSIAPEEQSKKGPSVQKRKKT
Endoribonuclease Dicer (Homo sapiens), sequence (Q9UPY3 whole entry): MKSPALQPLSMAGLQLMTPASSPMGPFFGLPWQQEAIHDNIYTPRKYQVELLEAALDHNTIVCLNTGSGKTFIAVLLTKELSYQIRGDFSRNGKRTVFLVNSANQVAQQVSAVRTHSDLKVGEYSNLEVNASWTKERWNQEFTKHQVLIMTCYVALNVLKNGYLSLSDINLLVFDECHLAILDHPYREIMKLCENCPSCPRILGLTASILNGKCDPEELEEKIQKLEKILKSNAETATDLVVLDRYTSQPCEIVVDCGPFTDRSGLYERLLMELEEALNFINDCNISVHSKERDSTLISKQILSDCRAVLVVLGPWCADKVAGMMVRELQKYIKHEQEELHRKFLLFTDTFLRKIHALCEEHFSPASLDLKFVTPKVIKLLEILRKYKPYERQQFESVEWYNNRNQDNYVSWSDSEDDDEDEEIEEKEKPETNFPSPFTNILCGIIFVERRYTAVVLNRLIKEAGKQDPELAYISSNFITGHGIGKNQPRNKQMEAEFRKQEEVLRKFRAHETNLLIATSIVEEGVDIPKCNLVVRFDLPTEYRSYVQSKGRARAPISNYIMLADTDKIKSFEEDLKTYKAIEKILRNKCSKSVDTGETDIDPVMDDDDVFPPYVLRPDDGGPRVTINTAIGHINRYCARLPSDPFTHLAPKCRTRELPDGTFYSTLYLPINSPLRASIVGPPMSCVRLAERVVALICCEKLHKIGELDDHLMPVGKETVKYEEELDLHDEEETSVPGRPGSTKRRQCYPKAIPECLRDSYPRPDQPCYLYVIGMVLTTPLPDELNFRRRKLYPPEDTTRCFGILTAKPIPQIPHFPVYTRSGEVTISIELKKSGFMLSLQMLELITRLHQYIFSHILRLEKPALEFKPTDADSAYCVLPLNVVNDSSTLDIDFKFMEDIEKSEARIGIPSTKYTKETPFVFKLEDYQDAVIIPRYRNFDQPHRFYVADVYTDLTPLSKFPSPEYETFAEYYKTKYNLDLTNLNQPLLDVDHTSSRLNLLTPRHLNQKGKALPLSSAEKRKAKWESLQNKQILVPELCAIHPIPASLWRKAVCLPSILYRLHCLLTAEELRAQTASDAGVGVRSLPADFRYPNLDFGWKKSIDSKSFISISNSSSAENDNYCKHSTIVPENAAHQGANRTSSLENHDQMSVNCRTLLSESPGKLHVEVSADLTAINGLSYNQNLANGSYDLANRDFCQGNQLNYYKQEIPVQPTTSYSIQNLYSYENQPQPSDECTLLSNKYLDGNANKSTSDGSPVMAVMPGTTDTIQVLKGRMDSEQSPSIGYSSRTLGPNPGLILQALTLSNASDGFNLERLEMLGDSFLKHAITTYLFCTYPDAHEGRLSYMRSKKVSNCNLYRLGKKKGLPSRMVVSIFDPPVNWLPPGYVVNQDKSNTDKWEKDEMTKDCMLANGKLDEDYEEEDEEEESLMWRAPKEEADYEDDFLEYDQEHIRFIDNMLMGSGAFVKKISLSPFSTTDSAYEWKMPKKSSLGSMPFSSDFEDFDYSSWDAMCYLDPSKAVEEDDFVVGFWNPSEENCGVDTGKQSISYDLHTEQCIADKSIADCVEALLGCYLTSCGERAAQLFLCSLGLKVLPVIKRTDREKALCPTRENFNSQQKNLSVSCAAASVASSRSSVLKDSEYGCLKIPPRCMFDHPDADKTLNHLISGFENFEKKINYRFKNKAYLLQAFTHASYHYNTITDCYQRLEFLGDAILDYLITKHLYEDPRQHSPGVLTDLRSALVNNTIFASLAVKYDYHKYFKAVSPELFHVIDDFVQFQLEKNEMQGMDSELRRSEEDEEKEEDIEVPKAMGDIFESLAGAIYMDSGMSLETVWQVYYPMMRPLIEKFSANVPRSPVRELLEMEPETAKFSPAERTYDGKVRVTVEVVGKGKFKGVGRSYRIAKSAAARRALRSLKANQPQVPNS
Heterogeneous nuclear ribonucleoprotein A1 (Homo sapiens), sequence (P09651 whole entry): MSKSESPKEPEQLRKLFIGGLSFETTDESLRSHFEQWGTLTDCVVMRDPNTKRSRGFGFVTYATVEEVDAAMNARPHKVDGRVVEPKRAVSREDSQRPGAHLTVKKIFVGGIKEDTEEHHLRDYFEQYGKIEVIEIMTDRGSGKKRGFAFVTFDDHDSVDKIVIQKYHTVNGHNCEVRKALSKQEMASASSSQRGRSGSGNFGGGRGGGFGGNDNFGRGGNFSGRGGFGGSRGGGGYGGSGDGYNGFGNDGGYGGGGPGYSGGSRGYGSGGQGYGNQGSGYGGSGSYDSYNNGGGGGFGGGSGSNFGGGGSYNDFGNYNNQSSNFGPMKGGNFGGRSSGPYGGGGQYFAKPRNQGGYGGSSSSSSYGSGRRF

NC(=O)c1c(Nc2ccc(Cl)cc2Cl)[nH]c2c(Cl)ccc(Cl)c2c1=O
4.8 µM: IC50 [4]
inactive: Activity [7] | Activity [9] | inhibition [12] | Activity [14] | inhibition [15] | Activity [18] | Activity [19] | inhibition [21]
5.9 µM: Kd [8]
active: Activity [1] | inhibition [2] | inhibition [3] | inhibition [5] | inhibition [6] | inhibition [10] | inhibition [11] | inhibition [16] Dose-dependent effect | inhibition [17] | inhibition [20] | inhibition [22] | inhibition [24] Dose-dependent effect | inhibition [25] Dose-dependent effect
Toxic: Activity [13] | Activity [23]
